For data set [1] the following is noted: cited from earlier work.
Data set [2] is classed as in vivo, healthy Japanese men. The settings on record: for Accumulation ratio (day 15/day 1) AUC0–168h / Accumulation ratio (day 15/day 1) Cmax / Accumulation ratio (day 15/day 1) Ctrough: geometric mean ratio (90% CI). Summed up:
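Blood went into dipotassium-EDTA tubes, was spun 10 min at 1000–1300 g, and plasma was frozen at −20°C. Assay was online-extraction turbulent-flow LC, LLOQ 1.0 ng/mL. Accumulation was the day 15/day 1 geometric mean ratio, computed on the log scale with CIs. For the food comparison, 10 mg single doses were given after a ≥10-h fast or after a 411-kcal Japanese breakfast finished 10 min predose.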

A short description of the next data set: Urine pharmacokinetics. The class given is in vivo, healthy Japanese men. As to conditions: male, human, 50 mg. Summed up:
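After the 50 mg once-weekly dose on day 15, urine was collected predose (day 1) and at intervals up to 168 h. Tween 20 was added to 0.2% final and samples were stored at −20°C. The assay was LC online extraction, LLOQ 40 ng/mL. Amount excreted was the sum of concentration × volume per interval, fraction excreted was amount/dose, and renal clearance was amount/AUC0–168h.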

Data set [3] has as its target T1, plasma DPP‐4 activity (Homo sapiens, UniProt P27487). The data set is described as follows: Percent inhibition of plasma DPP-4 activity from baseline. The format is in vivo, healthy Japanese men. As to conditions: for DPP-4 percent inhibition from baseline, LS mean (95% CI) / DPP-4 percent inhibition, difference from placebo, difference in LS means (90% CI): 168 h post-dose. Summed up: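 Healthy men received 1–50 mg orally once weekly for 3 weeks. Blood was drawn predose and at set times on days 1 and 15; 4-h and 24-h samples preceded meals. EDTA plasma was incubated with glycyl-prolyl-paranitroanilide, and the absorbance rise at 390 nm was read from 4 to 14 min (LOQ 0.6 mOD/min). Inhibition was taken versus pretreatment and analysed by a log-scale mixed model (treatment, day, interaction; participant random).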

In data set [4] the target is T1, plasma DPP‐4 activity. The class given is in vivo, healthy Japanese men. As to conditions: pharmacokinetic/pharmacodynamic Emax model. Summed up:
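For each participant, percent inhibition of plasma DPP-4 activity (chromogenic glycyl-prolyl-paranitroanilide substrate, 390 nm) was paired with plasma drug concentration after single oral doses. A population three-parameter Emax model (Emax, EC50, Hill slope) was fitted, and the 80% effective concentration was derived from it.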

The nature of data set [5]: Safety and tolerability assessments. The format is in vivo, healthy Japanese men. Summed up: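 Part 1 used single doses of 5–100 mg and part 2 used 1–50 mg once weekly for 3 weeks, each with placebo. Adverse events were recorded throughout and rated for intensity, duration, severity, outcome and drug relationship. Vital signs, physical and neurological exams, 12-lead ECGs, laboratory tests and glucometer readings were taken predose, post-dose and post-study. Events were tabulated by dose, with change-from-baseline summaries.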

For data set [6] the following is noted: concentration range for 50 mg q.w. dosing; ref unpubl. data; cited from earlier work.
The conditions of data set [7]: no reference given; cited from earlier work.
The next data set deals with OAT1. As to conditions: no reference given; cited from earlier work.
Another data set relates to OAT3. The settings on record: no reference given; cited from earlier work.
A further data set deals with OCT2. The settings on record: no reference given; cited from earlier work.
The subject of data set [8] is active glucagon‐like peptide‐1. As to conditions: healthy males; earlier study; cited from earlier work.
The mark [9] stands for this setting: multiple dose 1 mg q.w., day 15.
Where [10] appears, read: multiple dose 10 mg q.w., day 15.
Setting [11] is: multiple dose 25 mg q.w., day 15.
Where [12] appears, read: multiple dose 50 mg q.w., day 15.
Setting [13] is: single 5–100 mg and multiple 1–50 mg q.w. doses.
[14] abbreviates: single 5–100 mg and multiple 1–50 mg q.w. doses, listed as Omarigliptin.

Molecules are shown by their SMILES. “Also recorded” adds a separate entry of the source. Like-named read-outs stand apart in the source and are kept apart here.

T1 sequence (P27487 39-766): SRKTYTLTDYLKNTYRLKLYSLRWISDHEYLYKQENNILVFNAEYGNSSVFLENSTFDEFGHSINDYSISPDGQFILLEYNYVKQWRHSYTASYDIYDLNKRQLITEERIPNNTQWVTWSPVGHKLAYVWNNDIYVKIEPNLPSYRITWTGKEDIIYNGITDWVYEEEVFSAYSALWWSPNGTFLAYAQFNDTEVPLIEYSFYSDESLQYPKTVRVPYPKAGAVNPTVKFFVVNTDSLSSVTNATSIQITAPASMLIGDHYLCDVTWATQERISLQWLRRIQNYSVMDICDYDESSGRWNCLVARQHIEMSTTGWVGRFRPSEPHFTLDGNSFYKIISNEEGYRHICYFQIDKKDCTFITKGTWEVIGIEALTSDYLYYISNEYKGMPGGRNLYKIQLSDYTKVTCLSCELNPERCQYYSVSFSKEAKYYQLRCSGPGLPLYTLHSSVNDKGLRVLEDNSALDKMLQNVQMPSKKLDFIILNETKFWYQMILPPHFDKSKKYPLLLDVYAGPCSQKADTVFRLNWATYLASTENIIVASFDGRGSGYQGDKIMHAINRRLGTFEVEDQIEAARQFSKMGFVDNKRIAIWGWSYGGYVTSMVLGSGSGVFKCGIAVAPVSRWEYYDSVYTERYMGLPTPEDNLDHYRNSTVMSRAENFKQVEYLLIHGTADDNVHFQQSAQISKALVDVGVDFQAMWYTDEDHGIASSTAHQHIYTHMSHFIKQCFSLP

For `Cn1c(=O)cc(N2CCC[C@@H](N)C2)n(Cc2ccccc2C#N)c1=O` [alogliptin], in [1], the “renal clearance compared with typical glomerular filtration rates” value is “higher renal clearance than typical glomerular filtration rates”.
Turning to `CS(=O)(=O)n1cc2c(n1)CN([C@H]1CO[C@H](c3cc(F)ccc3F)[C@@H](N)C1)C2` [omarigliptin], in data set [2] (1 mg q.w. for 3 weeks), the “Accumulation ratio (day 15/day 1) AUC0–168h” value is 1.35 (1.27–1.44), the “Accumulation ratio (day 15/day 1) Cmax” value is on record as 1.36 (1.13–1.63) and the “Accumulation ratio (day 15/day 1) Ctrough” value is 1.24 (1.06–1.44). Moreover, in data set [2] (10 mg q.w. for 3 weeks), the “Accumulation ratio (day 15/day 1) AUC0–168h” value is on record as 1.09 (1.04–1.15), the “Accumulation ratio (day 15/day 1) Cmax” value is reported as 1.18 (1.00–1.38) and the “Accumulation ratio (day 15/day 1) Ctrough” value was 0.97 (0.86–1.10). The “effect of food on pharmacokinetics” value in data set [2] (10 mg single dose with Japanese standard breakfast) is on record as “did not meaningfully alter the pharmacokinetics”. In data set [2] (25 mg q.w. for 3 weeks), the “Accumulation ratio (day 15/day 1) AUC0–168h” value was 1.05 (1.00–1.11), the “Accumulation ratio (day 15/day 1) Cmax” value was 0.87 (0.75–1.02) and the “Accumulation ratio (day 15/day 1) Ctrough” value is 1.11 (0.98–1.26). Further, in data set [2] (50 mg q.w. for 3 weeks), the “Accumulation ratio (day 15/day 1) AUC0–168h” value is 1.03 (0.97–1.09), the “Accumulation ratio (day 15/day 1) Cmax” value is reported as 1.21 (1.02–1.43) and the “Accumulation ratio (day 15/day 1) Ctrough” value is on record as 1.03 (0.90–1.18). Also, in data set [2] (1–50 mg q.w. for 3 weeks), the “accumulation ratio (day 15/day 1) AUC0–168h, range” value is on record as 1.03–1.35; the “accumulation ratio (day 15/day 1) Cmax, range” value was 0.87–1.36; the “accumulation ratio (day 15/day 1) trough plasma concentration, range” value is recorded as 0.97–1.24. Moreover, the half-life in [2] (male, human, plasma, po, 10 mg, t½, single dose 10 mg, fed, geometric mean (%CV)) was 89.5 h. For the same compound, in data set [2] (multiple dose 1–50 mg q.w.), the “dose proportionality of AUC0–168h and trough plasma concentration” value was “less than dose‐proportional”; the “dose proportionality of Cmax” value is recorded as “dose‐proportional”. The “time at which steady state was reached” value in [2] (multiple q.w. dosing, all doses tested) is given as “after the first dose”. In data set [2] (single dose 10 mg, GMR, 90% CI), the “AUC0–168h geometric mean ratio (fed/fasted)” value is recorded as 0.97 (0.90–1.03), the “AUC0–∞ geometric mean ratio (fed/fasted)” value is 1.03 (0.96–1.11), the “C168h geometric mean ratio (fed/fasted)” value is 1.13 (0.93–1.37) and the “Cmax geometric mean ratio (fed/fasted)” value is on record as 0.75 (0.65–0.86). For the same compound, in data set [2] (single dose 5–100 mg), the “dose proportionality of AUC0–∞, AUC0–168h and Cmax” value is listed as “approximately dose‐proportional”; the “dose proportionality of C168h” value is listed as “less than dose‐proportional”. This compound showed a CL renal in the data set “Urine pharmacokinetics” (urine and plasma, oral) of 50 to 68 mL/min. In the data set “Urine pharmacokinetics” (urine, po), this compound showed a CL renal of 38.3 mL/min. Also, the “percent inhibition of DPP‐4 activity from baseline at 168 h, range” value at plasma DPP‐4 activity [3] (1–50 mg q.w., after 3 weeks dosing) was 51.3–90.2%. In addition, at plasma DPP‐4 activity [3] (setting [9]), the “DPP-4 percent inhibition from baseline, LS mean (95% CI)” value (shortened to “DPP-4 percent inhibition … (95% CI)”) is listed as 51.33 (29.67–66.32) % and the “DPP-4 percent inhibition, difference from placebo, difference in LS means (90% CI)” value (“DPP-4 percent inhibition, difference … (90% CI)” for short) is reported as 42.48 (31.06–54.19) %. On plasma DPP‐4 activity [3] (setting [10]), the “DPP-4 percent inhibition … (95% CI)” value is listed as 83.26 (77.03–87.80) % and the “DPP-4 percent inhibition, difference … (90% CI)” value is reported as 74.41 (65.73–83.59) %. Moreover, at plasma DPP‐4 activity [3] (setting [11]), the “DPP-4 percent inhibition … (95% CI)” value is given as 87.52 (83.55–90.53) % and the “DPP-4 percent inhibition, difference … (90% CI)” value is 78.67 (70.36–87.51) %. In addition, at plasma DPP‐4 activity [3] (setting [12]), the “DPP-4 percent inhibition … (95% CI)” value is 90.23 (86.59–92.88) % and the “DPP-4 percent inhibition, difference … (90% CI)” value was 81.37 (73.30–90.00) %. For the same compound, on plasma DPP‐4 activity [3] (single dose 5 mg), the “DPP-4 percent inhibition … (95% CI)” value is 79.20 (76.17–81.85) % and the “DPP-4 percent inhibition, difference … (90% CI)” value was 87.89 (80.96–95.09) %. In addition, at plasma DPP‐4 activity [3] (single dose 10 mg (fasted)), the “DPP-4 percent inhibition … (95% CI)” value was 77.39 (74.14–80.24) % and the “DPP-4 percent inhibition, difference … (90% CI)” value was 86.09 (79.05–93.38) %. In addition, on plasma DPP‐4 activity [3] (single dose 10 mg (fed)), the “DPP-4 percent inhibition … (95% CI)” value is reported as 73.90 (70.14–77.18) % and the “DPP-4 percent inhibition, difference … (90% CI)” value is 82.59 (75.36–90.06) %. Moreover, at plasma DPP‐4 activity [3] (single dose 25 mg), the “DPP-4 percent inhibition … (95% CI)” value is recorded as 85.97 (83.66–87.95) % and the “DPP-4 percent inhibition, difference … (90% CI)” value was 94.66 (88.11–101.49) %. At plasma DPP‐4 activity [3] (single dose 50 mg), the “DPP-4 percent inhibition … (95% CI)” value is 86.76 (84.59–88.63) % and the “DPP-4 percent inhibition, difference … (90% CI)” value is on record as 95.45 (88.95–102.25) %. Also, at plasma DPP‐4 activity [3] (single dose 100 mg), the “DPP-4 percent inhibition … (95% CI)” value is listed as 94.01 (93.03–94.85) % and the “DPP-4 percent inhibition, difference … (90% CI)” value was 102.70 (96.60–109.11) %. Besides, the “inhibition from baseline of DPP‐4 activity maintained for 168 h” value at plasma DPP‐4 activity [3] (single and multiple q.w. administration at a dose of 25 mg or higher) was “Greater than 80%”. In addition, at plasma DPP‐4 activity [4], the Emax value was 96.5 % inhibition and the “estimated 80% effective concentration” value was 11.4 nmol. In data set [5] (part 1, single dosing), the “drug‐related clinical adverse events after omarigliptin” value is listed as “five”. Also, the “drug‐related adverse events” value in data set [5] (part 2, multiple dosing) was “Eight”. In data set [5] (part 2, multiple dosing, nine participants), the “total clinical adverse events” value was 13. Besides, in data set [5] (setting [13]), the “adverse events of hypoglycemia” value is reported as “no adverse events of hypoglycemia”; the “serious clinical or laboratory adverse events” value is reported as “no serious clinical or laboratory adverse events; also recorded: No deaths, serious adverse events or laboratory adverse events were reported”; the tolerability result was “well tolerated”. Further, in data set [5] (setting [14]), the “adverse events of hypoglycemia” value was “no hypoglycemia being reported” and the tolerability entry was “generally well tolerated”. Further, in [5] (whole study), the “changes from baseline in laboratory, vital signs, glucose monitoring or ECG parameters” value is listed as “no clinically significant, consistent treatment‐related or dose‐related changes from baseline” and the “discontinuation because of an adverse event” value is “no participants were discontinued”. Moreover, the “intensity of adverse events” value in data set [5] (whole study, all resolved by the end of the study) is listed as “mild or moderate intensity”. Further, in data set [6], the “free fraction of omarigliptin in humans” value is 56–76%. Moreover, the permeability entry in data set [7] is given as “high permeability”. Further, in the data set with OAT1, the “substrate of drug transporter OAT1” value is reported as “not a substrate”. For the same compound, in the data set with OAT3, the “substrate of drug transporter OAT3” value is recorded as “not a substrate”. Also, the “substrate of drug transporter OCT2” value in the data set with OCT2 is given as “not a substrate”. Moreover, the “enhancement of post‐meal active glucagon‐like peptide‐1” value in data set [8] is recorded as “approximately twofold”.
For the compound `N[C@@H](CC(=O)N1CCn2c(nnc2C(F)(F)F)C1)Cc1cc(F)c(F)cc1F` [sitagliptin], the “renal clearance compared with typical glomerular filtration rates” value in [1] was “higher renal clearance than typical glomerular filtration rates”.
Regarding `Cn1c(=O)cc(N2CCC[C@@H](N)C2)n(Cc2cc(F)ccc2C#N)c1=O` [trelagliptin], the “renal clearance compared with typical glomerular filtration rates” value in [1] is given as “higher renal clearance than typical glomerular filtration rates”.
